Source: PubChem (several laboratories)
NR2E3 ag-1 – human photoreceptor-specific nuclear receptor agonism | Q9Y5X4 | CHO-S Gal4-NCOR/VP16-NR2E3 two-hybrid, luciferase | inhibition of corepressor binding, % at 3.98 µM | 0.35% of 360,000 active | AID 602229;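 active means inhibition above the mean of all tested compounds plus 3 SD, cut at about 70% in these data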;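 further: higher means lower luciferase signal from less NR2E3 corepressor binding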
Target sequence (Q9Y5X4 whole entry, looked up, the tested form may be a part): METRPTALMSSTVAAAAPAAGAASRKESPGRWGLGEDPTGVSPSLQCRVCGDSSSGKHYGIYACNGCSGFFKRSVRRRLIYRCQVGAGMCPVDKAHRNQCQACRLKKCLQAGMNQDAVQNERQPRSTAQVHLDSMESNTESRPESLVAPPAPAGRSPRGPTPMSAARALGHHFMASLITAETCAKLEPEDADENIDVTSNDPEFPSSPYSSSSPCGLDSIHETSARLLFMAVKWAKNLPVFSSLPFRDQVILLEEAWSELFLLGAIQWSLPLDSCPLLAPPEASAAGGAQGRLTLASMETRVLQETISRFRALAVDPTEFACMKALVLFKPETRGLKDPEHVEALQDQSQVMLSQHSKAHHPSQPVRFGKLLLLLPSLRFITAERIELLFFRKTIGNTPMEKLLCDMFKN
NR2E3 ag-2 – activates human photoreceptor nuclear receptor NR2E3 | Q9Y5X4 | GST-NR2E3/biotin-RetCOR TR-FRET, 1536-well | inhibition of corepressor binding, % at 4.78 µM | 0.12% of 320,000 active;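 active means percent inhibition above the cutoff of mean plus 3 SD of all tested compounds, set per screening campaign, cut at about 20% in these data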
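Test system – NR2E3–RetCOR corepressor complex · Quantity – NR2E3 fusion 1.35 nM · Buffer or medium – Tris pH 7.5 · Incubation – Compound–protein incubation for 5 h at 4 °C · Technique – TR-FRET, Eu(K)-anti-GST donor, streptavidin-D2 acceptor, ex 340, em 617/671 nm · Evaluation – percent inhibition of 671/617 nm emission ratio versus biotin and DMSO controls · Plate – 1536-well format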
PG9 binder – small molecules binding HIV-1 gp120 antibody PG9; TR-FRET gp120-PG9 antibody binding; inhibition, % at 6.7 µM; 0.43% of 360,000 active; AID 624416; in the data active means inhibition above about 8.5%
Rev-erbA mod – Rev-erb alpha (human) modulation; P20393; Rev-erbα–FITC-DNA binding, fluorescence polarization, 90 min; activity, % at 10 µM; 0.79% of 370,000 active;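 active means activity above about 14%, limit read from the data; passing the limit was not always enough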
PG9 bind confirm – PG9 antibody binding, confirmed; shares compounds with PG9 binder; TR-FRET PG9 antibody binding, biochemical; inhibition, % at 6.7 µM; 90% of 1,500 active; in the data active means inhibition above about 9%
PGV04 Ab binding – binds control antibody PGV04 in PG9 binder counter-screen; inhibition, % at 6.7 µM; TR-FRET PGV04 antibody-gp120 binding, biochemical; AID 651604; shares compounds with PG9 binder; 95% of 1,500 active; in the data active means inhibition above about 9.5%
NR1D1 mod conf – confirmation of modulators of human Rev-erb alpha DNA binding | 61% of 3,000 active | Rev-erb alpha FITC-DNA binding, fluorescence polarization, 90 min | shares compounds with Rev-erbA mod | activation, % at 25 µM;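 active means activation at or above a set limit, or at least 3 SD above the negative control mean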
RORg DNA counter – affects RORgamma DNA binding in a Rev-erb alpha counter-screen; 8% of 910 active; IC50, µM; shares compounds with Rev-erbA mod; purified RORgamma protein-FITC-DNA binding, fluorescence polarization;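 active means Compounds whose fitted half-maximal concentration for disrupting protein-DNA binding is below 10 micromolar; the record names Rev-erb in its text, so the target is in doubt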
Each line names hits and unclear results; the compound was inactive in the other large screens (follow-up assays come after a bar, where shown). Compounds with a hit are over-represented: about 1.5% of the library has one in this group of screens.

CSc1nc(C)cc(C)c1C#N	none
C=C(C)/C=C1/C(Cc2ccccc2)N(CC2CC2)C(=N)N1C(=O)OCc1ccccc1 (stereo not given)	none (no result: NR2E3 ag-1, NR2E3 ag-2, PG9 binder)
Cc1cccc2cc(CN(Cc3ccco3)C(=O)c3ccncc3)c(=O)[nH]c12	PG9 binder 9.3 | PG9 bind confirm inactive | PGV04 Ab binding 10.1
CO[C@H]1O[C@H](CO)[C@H](O[C@@H]2OC(C(=O)O)[C@@H](O[C@H]3O[C@H](COS(=O)(=O)O)[C@H](O[C@@H]4OC(C(=O)O)[C@@H](O[C@H]5O[C@H](CO)[C@H](O[C@@H]6OC(C(=O)O)[C@@H](O[C@H]7O[C@H](COS(=O)(=O)O)[C@H](O[C@@H]8OC(C(=O)O)=C[C@H](O)C8OS(=O)(=O)O)[C@H](O)[C@H]7NC(C)=O)[C@H](O)[C@H]6O)[C@H](O)[C@H]5NC(C)=O)[C@H](O)[C@H]4O)[C@H](O)[C@H]3NC(C)=O)[C@H](O)[C@H]2O)[C@H](O)[C@H]1NC(C)=O (stereo not given in full)	none (no result: NR2E3 ag-1, NR2E3 ag-2, PG9 binder)
Cc1ccc[n+](CC(=O)Nc2cc(C(F)(F)F)ccc2Cl)c1	none
CCOC(=O)Nc1nc(C)c(C(=O)c2ccc(Cl)cc2)s1	PG9 binder 10.2 | PG9 bind confirm 16.6 | PGV04 Ab binding 32.9
CCOCCCn1c(=S)[nH]c2cc(C(=O)NCCc3ccccc3)ccc2c1=O	PG9 binder 18.2, Rev-erbA mod 42.7 | PG9 bind confirm 23.0 | PGV04 Ab binding 53.4 | NR1D1 mod conf 31.0 | RORg DNA counter inactive
N#Cc1c(N)nc2c3c(sc(=N)c2c1N)NC(=O)CC3c1c(F)cccc1Cl (stereo not given)	PG9 binder 17.1, Rev-erbA mod 58.0 | PG9 bind confirm 22.1 | PGV04 Ab binding 29.8 | NR1D1 mod conf 61.5 | RORg DNA counter 2.9
O=C(NCc1cccnc1)c1ccc(Cn2c(=S)[nH]c3ccc(Br)cc3c2=O)cc1	PG9 binder 10.3 | PG9 bind confirm 12.5 | PGV04 Ab binding 13.0
Cc1ccc2nc(-c3ccc(NC(=O)CSc4nnc(-c5cc(C)[nH]n5)n4N)cc3)sc2c1	none (no result: NR2E3 ag-1, NR2E3 ag-2, PG9 binder)
CC(C)CNC(=O)OCc1cn(Cc2ccccc2Cl)nn1	none (no result: NR2E3 ag-1, NR2E3 ag-2, PG9 binder)
CCOc1ccc(/C(O)=C2/C(=O)C(=O)N(c3ccccn3)C2c2ccc(F)cc2)c(C)c1 (stereo not given)	PG9 binder 10.4 | PG9 bind confirm 17.8 | PGV04 Ab binding 24.4
Cc1cccc(CNC(=S)OC2CCC23CCC(c2ccccc2)CC3)c1 (stereo not given)	none (no result: NR2E3 ag-1, NR2E3 ag-2, PG9 binder)
Cc1sc(NC(=S)NC(=O)C2CCCCC2)c(C(N)=O)c1C	PG9 binder 31.6 | PG9 bind confirm 23.7 | PGV04 Ab binding 31.1
CCOC(=O)CSC1=C(C#N)C(c2ccc(Cl)cc2)CC(=O)N1 (stereo not given)	none
CC(CCN1CCC(C(O)(c2ccccc2)c2ccccc2)CC1)Oc1ccc(OC(F)(F)F)cc1 (stereo not given)	none (no result: NR2E3 ag-1, NR2E3 ag-2, PG9 binder)
CC(SC(=S)N(C)Cc1cccs1)C(=O)O (stereo not given)	none
CC(=O)[C@@]1(O)CCC2C3C[C@H](C)C4=CC(=O)C=CC4(C)[C@@]3(F)[C@@H](O)C[C@@]21C (stereo not given in full)	none (no result: NR2E3 ag-1, NR2E3 ag-2, PG9 binder)
COc1ccccc1NC(=O)COC(=O)c1ccc2c(c1)OCCO2	PG9 binder 11.3, Rev-erbA mod 22.4 | PG9 bind confirm inactive | PGV04 Ab binding 10.4 | NR1D1 mod conf 32.1 | RORg DNA counter inactive
CCCn1nc(NC(=O)CC(C)C)c2cc3cccc(C)c3nc21	none
NS(=O)(=O)c1ccc2nc(NC(=O)c3ccc4c(c3)OCCO4)sc2c1	PG9 binder 37.3, Rev-erbA mod 33.1 | PG9 bind confirm 33.0 | PGV04 Ab binding 45.8 | NR1D1 mod conf inactive
COc1ccc(-c2cn3nc(SCC(=O)NC4CCCCC4)ccc3n2)cc1	PG9 binder 33.0 | PG9 bind confirm 61.9 | PGV04 Ab binding 75.2
Cc1ccc(-c2cnc(C3CC3)o2)cc1S(=O)(=O)Nc1ccccc1	none (no result: PG9 binder, Rev-erbA mod)
N#Cc1c(N)nc2c3c(sc(=N)c2c1N)NC(=O)CC3c1ccccc1 (stereo not given)	PG9 binder 56.8, Rev-erbA mod 29.4 | PG9 bind confirm 55.0 | PGV04 Ab binding 70.7 | NR1D1 mod conf 40.9 | RORg DNA counter inactive
O=C(O)CC(S)C(=O)O (stereo not given)	none (no result: NR2E3 ag-1, NR2E3 ag-2, PG9 binder)
